ChEMBL document CHEMBL1122806 (J Med Chem, 1984)
Square brackets hold non-standard residues; d marks the D form. Peptide text beside a SMILES is read from it. Sta = CC(C)C[C@H](N)[C@@H](O)CC(=O)O

What was measured:
[1] = target: T1, Aminopeptidase N (Sus scrofa, UniProt P15145); assay: Compound was evaluated for the inhibition of Aminopeptidase M (AP-M) and the inhibition constant was determined after preincubating the enzyme and inhibitor
T1 sequence (P15145 whole entry): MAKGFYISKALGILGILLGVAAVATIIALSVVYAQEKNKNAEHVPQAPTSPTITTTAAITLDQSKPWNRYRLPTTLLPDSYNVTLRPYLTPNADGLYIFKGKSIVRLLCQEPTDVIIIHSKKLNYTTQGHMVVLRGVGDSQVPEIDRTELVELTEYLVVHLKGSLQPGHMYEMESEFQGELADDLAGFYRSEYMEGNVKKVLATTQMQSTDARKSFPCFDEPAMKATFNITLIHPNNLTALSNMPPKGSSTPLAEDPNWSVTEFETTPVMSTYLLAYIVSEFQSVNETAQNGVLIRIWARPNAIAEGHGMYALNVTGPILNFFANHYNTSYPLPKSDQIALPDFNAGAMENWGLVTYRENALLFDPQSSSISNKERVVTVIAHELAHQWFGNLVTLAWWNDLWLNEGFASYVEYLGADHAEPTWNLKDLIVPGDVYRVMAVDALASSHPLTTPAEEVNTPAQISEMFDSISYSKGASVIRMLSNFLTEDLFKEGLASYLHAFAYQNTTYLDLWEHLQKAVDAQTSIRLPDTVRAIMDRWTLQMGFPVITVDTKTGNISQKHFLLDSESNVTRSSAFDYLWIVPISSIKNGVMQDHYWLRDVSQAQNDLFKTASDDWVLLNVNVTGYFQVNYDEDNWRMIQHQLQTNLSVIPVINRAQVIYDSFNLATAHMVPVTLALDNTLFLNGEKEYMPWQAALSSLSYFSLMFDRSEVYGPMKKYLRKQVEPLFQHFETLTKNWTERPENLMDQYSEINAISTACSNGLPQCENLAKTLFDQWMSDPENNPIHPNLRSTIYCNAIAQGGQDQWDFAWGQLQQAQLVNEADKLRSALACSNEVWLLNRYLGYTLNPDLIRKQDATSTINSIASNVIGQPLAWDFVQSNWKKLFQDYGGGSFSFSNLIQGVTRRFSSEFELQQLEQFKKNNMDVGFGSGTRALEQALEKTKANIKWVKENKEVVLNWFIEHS
Summary of the method: (§1)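 Initial rates came from reactions started by adding enzyme to substrate plus inhibitor. Final steady-state rates came after 15-20 min enzyme-inhibitor preincubation, with substrate added to start. Reaction velocities were analysed by Lineweaver-Burk plots.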

[2] = target: T1, Aminopeptidase N; assay: Effect of inhibitor structure on the slow binding inhibition of Aminopeptidase M from porcine kidney was determined and the Ki was reported which is = k2/k1; summary of the method: as §1
[3] = target: T1, Aminopeptidase N; assay: Compound was evaluated for the inhibition of Aminopeptidase M (AP-M) from porcine kidney and the inhibition constant was determined after preincubating the enzyme and inhibitor; summary of the method: as §1
[4] = target: T1, Aminopeptidase N; assay: Effect of inhibitor structure on the slow binding inhibition of Aminopeptidase M from porcine kidney was determined and Ki was reported which is obtained by the equation Ki[k4/(k3 + k4)]; summary of the method: as §1
[5] = target: Cytosol aminopeptidase (Sus scrofa) (UniProt P28839); assay: Compound was evaluated for the inhibition of Leucine aminopeptidase from porcine kidney and the inhibition constant (Ka) was determined which is the apparent Km in the presence of tripeptide after preincubating the enzyme and inhibitor
[6] = target: T1, Aminopeptidase N; assay: Effect of inhibitor structure on the slow binding inhibition of aminopeptidase M was determined and the Ki was reported which is = k2/k1; summary of the method: as §1
[7] = target: T1, Aminopeptidase N; assay: Effect of inhibitor structure on the slow binding inhibition of aminopeptidase M was determined and Ki* was reported which is obtained by the equation Ki[k4/(k3 + k4)]; summary of the method: as §1

Chain of Cytosol aminopeptidase (Sus scrofa) (P28839 whole entry, looked up): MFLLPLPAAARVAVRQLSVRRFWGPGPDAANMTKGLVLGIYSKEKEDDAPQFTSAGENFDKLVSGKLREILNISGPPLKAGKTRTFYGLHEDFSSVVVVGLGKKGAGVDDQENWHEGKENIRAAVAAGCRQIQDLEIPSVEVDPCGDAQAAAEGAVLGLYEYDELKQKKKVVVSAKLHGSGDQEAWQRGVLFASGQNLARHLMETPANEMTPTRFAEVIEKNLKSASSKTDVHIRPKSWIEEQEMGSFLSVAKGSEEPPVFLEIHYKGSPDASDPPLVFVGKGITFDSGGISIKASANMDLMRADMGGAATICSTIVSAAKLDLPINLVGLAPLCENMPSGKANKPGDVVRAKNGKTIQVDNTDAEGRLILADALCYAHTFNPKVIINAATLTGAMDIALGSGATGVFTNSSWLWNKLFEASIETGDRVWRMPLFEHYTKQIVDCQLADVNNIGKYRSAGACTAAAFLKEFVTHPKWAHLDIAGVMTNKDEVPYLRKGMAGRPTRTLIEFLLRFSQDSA

Q: For `CC(C)C[C@H](NC(=O)[C@@H](O)[C@H](N)CC(C)C)C(=O)O`, which Ki [1] is on record?
A: 11.8 µM

Q: `CC(C)CCNC(=O)[C@H](O)[C@@H](N)Cc1ccccc1` was tested. Which Ki [2] did it give?
A: 16 µM

Q: And the Ki [3]?
A: 16.3 µM

Q: What about the Ki [4] of the same compound?
A: 16 µM

Q: With `CC(C)C[C@H](N)[C@@H](O)CC(=O)N[C@H](C(=O)N[C@H](C(=O)N[C@@H](CC(=O)O)C(=O)O)C(C)C)C(C)C` (H-[Sta]VVD-OH) as the compound, how does the Ka [5] read?
A: 0.0057

Q: For `CC(C)CCNC(=O)[C@@H](NC(=O)[C@@H](NC(=O)[C@H](O)[C@@H](N)CC(C)C)C(C)C)C(C)C`, which Ki [1] is on record?
A: 0.18 µM

Q: What does the source list for `CC(C)CC(N)C(O)C(=O)NC(C(=O)NC(CC(=O)O)C(=O)O)C(C)C` (stereo unspecified)?
A: Ki [1]: 0.94 µM; Ki [6]: 40 µM; Ki [7]: 0.9 µM

Q: With `CC(C)CCNC(=O)[C@@H](NC(=O)[C@@H](NC(=O)C[C@H](O)[C@@H](N)CC(C)C)C(C)C)C(C)C` as the compound, how does the Ki [3] read?
A: 1000 µM

Q: For `CC(C)C[C@@H](N)CC(=O)N[C@H](C(=O)N[C@H](C(=O)N[C@@H](CC(=O)O)C(=O)O)C(C)C)C(C)C`, which Ki [1] is on record?
A: 25 µM
